# Activity calls are given as the source filed them. The calls are words filed in the database; no cut-off is given here.
# Assays:
# [1] = biological target: T1, DNA topoisomerase 1 (Homo sapiens) (UniProt P11387); assay: Inhibition of recombinant human topoisomerase 1-mediated relaxation of supercoiled pBR322 DNA at 50 uM incubated for 30 mins by agarose gel electrophoresis
# T1 sequence (whole entry): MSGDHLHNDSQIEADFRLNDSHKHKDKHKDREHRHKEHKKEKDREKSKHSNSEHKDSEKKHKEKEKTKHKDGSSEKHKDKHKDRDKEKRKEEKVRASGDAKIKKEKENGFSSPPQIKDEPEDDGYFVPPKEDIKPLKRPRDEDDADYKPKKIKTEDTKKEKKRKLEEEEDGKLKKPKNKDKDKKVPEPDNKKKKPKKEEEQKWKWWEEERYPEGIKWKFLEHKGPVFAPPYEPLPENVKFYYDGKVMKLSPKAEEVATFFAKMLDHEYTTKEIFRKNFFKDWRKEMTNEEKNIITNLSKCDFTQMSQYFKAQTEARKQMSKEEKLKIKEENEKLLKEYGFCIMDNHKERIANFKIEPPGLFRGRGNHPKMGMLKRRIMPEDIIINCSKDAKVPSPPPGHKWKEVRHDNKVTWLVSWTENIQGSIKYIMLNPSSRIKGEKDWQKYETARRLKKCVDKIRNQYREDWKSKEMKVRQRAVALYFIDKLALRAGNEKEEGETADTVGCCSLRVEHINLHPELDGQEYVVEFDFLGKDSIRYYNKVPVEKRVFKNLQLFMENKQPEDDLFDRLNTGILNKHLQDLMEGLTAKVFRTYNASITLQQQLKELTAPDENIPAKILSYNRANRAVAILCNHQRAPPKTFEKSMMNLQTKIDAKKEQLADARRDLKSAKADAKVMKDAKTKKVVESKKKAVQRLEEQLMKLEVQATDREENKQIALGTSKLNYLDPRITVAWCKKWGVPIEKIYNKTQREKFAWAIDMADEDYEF
# Method in brief: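 Supercoiled pBR322 relaxed by Topo I with compound, incubated 30 min at 37 °C, stopped with 1% SDS dye, run on 1% agarose 1 h at 90 V in TAE, stained and imaged under UV; camptothecin as reference.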
# [2] = biological target: T1, DNA topoisomerase 1 (Homo sapiens); assay: Inhibition of recombinant human topoisomerase 1 assessed as interacaltion of pBR322 DNA at 50 uM pre-incubated with DNA followed by incubation with enzyme for 30 mins by agarose gel electrophoresis
# Method in brief: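 Supercoiled pBR322 first relaxed with Topo I in 50 mM Tris-HCl pH 7.5, 50 mM KCl, 10 mM MgCl2, 0.5 mM DTT, 0.1 mM EDTA, 30 μg/ml BSA. 0.1 μg relaxed DNA preincubated with compound 10 min at room temperature, then Topo I (1 unit) added for 30 min at 37 °C; phenol-chloroform extracted, SDS/EDTA stop, 1% agarose 1 h at 90 V; ethidium bromide as intercalator reference.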
# [3] = Antiproliferative activity against human MDA-MB-201 cells after 48 hrs by MTT assay; type: functional, cell-based
# Method in brief: (§1)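 Cells seeded at 5000 per well and left overnight, then exposed to increasing concentrations (0-50 μM) for 48 h. […] HL-60/MX2 is a mitoxantrone-selected HL-60 derivative with reduced Topo IIα/β.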
# [4] = tested on: A549; assay: Antiproliferative activity against human A549 cells after 48 hrs by MTT assay; type: functional, cell-based; details: A549, 48 h; method in brief: as §1
# [5] = Antiproliferative activity against human HL60/MX2 cells after 48 hrs by MTT assay; type: functional, cell-based; details: HL60/MX2, 48 h; method in brief: as §1
# [6] = tested on: HL-60; assay: Resistance index, ratio of IC50 for human HL60/MX2 cells to IC50 for HL60 cells; type: functional
# Method in brief: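 Resistance index calculated as MTT-derived IC50 (48 h exposure, 0-50 μM, A570 readout) in HL-60/MX2 divided by IC50 in parental HL-60.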
# [7] = tested on: HL-60; assay: Induction of apoptosis in human HL60 cells assessed as late apoptotic cells at 0.5 uM after 12 hrs by annexin V-FITC/propidium iodide staining-based flow cytometric analysis (reference value: 0.17 to 0.18%); type: functional
# Method in brief: (§2)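 HL-60 cells at 5.0 × 10^5 cells/ml treated for 12 h (0.5–2 μM) or 24 h (0.25–1 μM), washed twice in cold PBS, resuspended in binding buffer, stained with annexin V-FITC and propidium iodide for 15 min in the dark, analysed by flow cytometry within 1 h; quadrants define live, early and late apoptotic cells. Three repeats.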
# [8] = tested on: HL-60; assay: Induction of apoptosis in human HL60 cells assessed as dead cells at 1 uM after 12 hrs by annexin V-FITC/propidium iodide staining-based flow cytometric analysis (reference value: 0.12 to 0.15%); type: functional
# [9] = tested on: HL-60; assay: Induction of apoptosis in human HL60 cells assessed as dead cells at 2 uM after 12 hrs by annexin V-FITC/propidium iodide staining-based flow cytometric analysis (reference value: 0.12 to 0.15%); type: functional
# [10] = tested on: HL-60; assay: Induction of apoptosis in human HL60 cells assessed as late apoptotic cells at 2 uM after 12 hrs by annexin V-FITC/propidium iodide staining-based flow cytometric analysis (reference value: 0.17 to 0.18%); type: functional; method in brief: as §2
# [11] = tested on: HL-60; assay: Induction of apoptosis in human HL60 cells assessed as early apoptotic cells at 2 uM after 12 hrs by annexin V-FITC/propidium iodide staining-based flow cytometric analysis (reference value: 0.38 to 0.55%); type: functional; method in brief: as §2
# [12] = tested on: HL-60; assay: Induction of apoptosis in human HL60 cells assessed as late apoptotic cells at 0.25 uM after 24 hrs by annexin V-FITC/propidium iodide staining-based flow cytometric analysis (reference value: 1.64%); type: functional; method in brief: as §2
# [13] = tested on: HL-60; assay: Induction of apoptosis in human HL60 cells assessed as viable cells at 0.25 uM after 24 hrs by annexin V-FITC/propidium iodide staining-based flow cytometric analysis (reference value: 97.75%); type: functional; details: HL-60, 24 h, read-out: Activity; method in brief: as §2
# [14] = tested on: HL-60; assay: Induction of apoptosis in human HL60 cells assessed as early apoptotic cells at 0.25 uM after 24 hrs by annexin V-FITC/propidium iodide staining-based flow cytometric analysis (reference value: 0.5%); type: functional; method in brief: as §2
# [15] = tested on: HL-60; assay: Induction of apoptosis in human HL60 cells assessed as early apoptotic cells at 0.5 uM after 24 hrs by annexin V-FITC/propidium iodide staining-based flow cytometric analysis (reference value: 0.5%); type: functional; method in brief: as §2
# [16] = tested on: HL-60; assay: Induction of apoptosis in human HL60 cells assessed as early apoptotic cells at 1 uM after 24 hrs by annexin V-FITC/propidium iodide staining-based flow cytometric analysis (reference value: 0.5%); type: functional; method in brief: as §2
# [17] = biological target: DNA topoisomerase 2-alpha (Homo sapiens, UniProt P11388); assay: Inhibition of purified human topoisomerase 2 catalytic activity using supercoiled pBR322 DNA as substrate assessed as inhibition of etoposide-induced linear DNA formation at 20 uM pre-incubated before etoposide addition by agarose gel electrophoresis
# Method in brief: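 Human Topo II (6 units) with 0.1 μg supercoiled pBR322 in 50 mM Tris-HCl pH 8.0, 150 mM NaCl, 10 mM MgCl2, 2 mM ATP, 0.5 mM DTT, 30 μg/ml BSA; compounds at 20 μM, etoposide 100 μM. After 6 min at 37 °C, complexes trapped with SDS then EDTA, proteinase K 30 min at 45 °C, heated 72 °C 2 min, run on 1% agarose; linear DNA scored. Antagonism tested by compound pretreatment before etoposide.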
# Sequence of DNA topoisomerase 2-alpha (P11388 whole entry): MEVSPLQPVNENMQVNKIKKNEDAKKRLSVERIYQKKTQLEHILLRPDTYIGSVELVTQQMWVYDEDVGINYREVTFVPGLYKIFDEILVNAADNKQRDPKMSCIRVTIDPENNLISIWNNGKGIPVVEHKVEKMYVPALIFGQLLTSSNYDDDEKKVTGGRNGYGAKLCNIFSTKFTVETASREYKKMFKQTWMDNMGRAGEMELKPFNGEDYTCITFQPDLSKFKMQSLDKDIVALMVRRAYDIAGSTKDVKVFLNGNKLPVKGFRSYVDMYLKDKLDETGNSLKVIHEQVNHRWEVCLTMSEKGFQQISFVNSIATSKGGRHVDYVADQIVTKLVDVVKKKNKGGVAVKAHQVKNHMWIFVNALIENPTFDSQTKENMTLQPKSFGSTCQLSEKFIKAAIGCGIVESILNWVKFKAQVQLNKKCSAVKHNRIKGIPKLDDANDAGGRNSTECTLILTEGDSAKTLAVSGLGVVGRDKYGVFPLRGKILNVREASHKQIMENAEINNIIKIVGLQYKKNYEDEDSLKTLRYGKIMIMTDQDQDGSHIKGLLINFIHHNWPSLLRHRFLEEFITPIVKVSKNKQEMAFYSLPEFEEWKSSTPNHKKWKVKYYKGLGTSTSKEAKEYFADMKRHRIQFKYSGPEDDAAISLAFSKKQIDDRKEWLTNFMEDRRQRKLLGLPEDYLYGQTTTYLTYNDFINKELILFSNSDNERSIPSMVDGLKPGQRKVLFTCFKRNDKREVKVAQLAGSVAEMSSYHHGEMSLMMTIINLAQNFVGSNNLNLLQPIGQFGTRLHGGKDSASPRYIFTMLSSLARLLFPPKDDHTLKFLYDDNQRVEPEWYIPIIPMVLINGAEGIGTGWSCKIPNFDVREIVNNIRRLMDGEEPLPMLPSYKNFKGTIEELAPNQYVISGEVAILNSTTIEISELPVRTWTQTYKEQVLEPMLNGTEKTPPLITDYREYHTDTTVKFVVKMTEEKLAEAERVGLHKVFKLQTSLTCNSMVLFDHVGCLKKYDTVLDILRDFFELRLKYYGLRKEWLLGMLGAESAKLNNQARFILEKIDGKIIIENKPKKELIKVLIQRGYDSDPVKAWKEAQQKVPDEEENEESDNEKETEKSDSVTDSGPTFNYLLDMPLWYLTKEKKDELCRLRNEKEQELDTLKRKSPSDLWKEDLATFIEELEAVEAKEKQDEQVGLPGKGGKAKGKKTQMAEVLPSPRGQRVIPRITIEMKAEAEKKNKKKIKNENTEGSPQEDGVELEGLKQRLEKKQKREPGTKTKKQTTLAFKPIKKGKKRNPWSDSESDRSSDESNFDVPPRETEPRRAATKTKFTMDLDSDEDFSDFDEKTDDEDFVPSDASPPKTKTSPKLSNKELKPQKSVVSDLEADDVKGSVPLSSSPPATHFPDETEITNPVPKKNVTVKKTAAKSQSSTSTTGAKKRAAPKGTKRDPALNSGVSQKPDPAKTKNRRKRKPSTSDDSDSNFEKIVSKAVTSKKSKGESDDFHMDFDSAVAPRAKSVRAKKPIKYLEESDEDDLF
Compound,inhibition [1],inhibition [2],IC50 [3] [µM],IC50 [4] [µM],IC50 [5] [µM],Ratio IC50 [6],Activity [7] [%],Activity [8] [%],Activity [9] [%],Activity [10] [%],Activity [11] [%],Activity [12] [%],viability at 0.25 µM [13] [%],Activity [14] [%],Activity [15] [%],Activity [16] [%],inhibition [17]
CCN(CC)CCCCn1c(N)c(-c2nc3ccccc3[nH]2)c2nc(C#N)c(C#N)nc21,inactive,inactive,0.64,5.75,1.55,3.3,0.21,0.25,1.36,46.73,6.62,0.41,99.2,0.35,3.24,9.38,Active
CN(C)CCCCn1c(N)c(-c2nc3ccccc3[nH]2)c2nc(C#N)c(C#N)nc21,inactive,inactive,0.53,8.24,1.78,4.1,0.21,0.11,1.96,64.15,5.8,0.42,99,0.54,4.45,0.53,Active
